Screens: PubChem, NMMLSC
The list is not random: actives were taken first. Their share in the collection is about 2.3%.
MEKK2mut PB1 HTS – signal of MEK5 binding to mutant human MEKK2 PB1 domain; 290,000 compounds, 0.35% hits; AID 1530; percent response, % at 10 µM; bead flow cytometry, Alexa488-MEK5 binding to MEKK2 mutant; in the data active means percent response above about 24%, passing the limit was not always enough
ABCG2 block – inhibitors of human ABCG2 transporter, ABCB1 counter-screen. IgMXP3 cells, JC-1 efflux, flow cytometry. 190,000 compounds, 0.1% hits. Q9UNQ0. inhibition, % at 6.6 µM;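 active means inhibition above 80%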
Target sequence (Q9UNQ0 whole entry, looked up): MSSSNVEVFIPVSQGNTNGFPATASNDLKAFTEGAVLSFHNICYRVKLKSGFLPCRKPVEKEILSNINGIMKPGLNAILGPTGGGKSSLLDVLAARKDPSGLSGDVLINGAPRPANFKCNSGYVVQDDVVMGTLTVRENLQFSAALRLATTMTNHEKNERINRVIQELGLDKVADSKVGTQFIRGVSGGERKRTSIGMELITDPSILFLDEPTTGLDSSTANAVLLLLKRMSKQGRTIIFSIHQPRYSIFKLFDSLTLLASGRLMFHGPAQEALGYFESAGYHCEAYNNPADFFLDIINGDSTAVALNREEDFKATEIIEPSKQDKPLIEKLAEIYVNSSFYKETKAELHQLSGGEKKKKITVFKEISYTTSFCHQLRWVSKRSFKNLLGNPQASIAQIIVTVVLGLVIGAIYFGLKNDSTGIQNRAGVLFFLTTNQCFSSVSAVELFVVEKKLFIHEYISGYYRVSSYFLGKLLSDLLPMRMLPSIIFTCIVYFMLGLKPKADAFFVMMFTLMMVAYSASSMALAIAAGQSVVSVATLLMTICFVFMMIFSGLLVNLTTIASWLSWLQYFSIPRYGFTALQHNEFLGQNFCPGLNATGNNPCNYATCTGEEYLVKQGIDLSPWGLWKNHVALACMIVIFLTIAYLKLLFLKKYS
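test system = two drug-resistant human cell lines, ABCG2 and ABCB1 | amount = 3 million cells/mL final, two lines in 1:1 ratio | reagent = JC-1 transporter substrate | doses = one concentration, 6.6 µM final | incubation = 10 min at 25 °C | signal = flow cytometric JC-1 green MFI at 530 nm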
ABCB1 inh – inhibitors of human ABCB1 transporter, ABCG2 counter-screen. P08183. CCRF-Adr cells, JC-1 efflux, flow cytometry. inhibition, % at 6.6 µM. 190,000 compounds, 0.067% hits. AID 1326; in the data active means inhibition above about 40%;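 further: higher value means more JC-1 retained so stronger ABCB1 efflux block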
MEKK2 WT-MEK5 – raises or lowers MEK5 binding to wildtype human MEKK2 PB1 domain | Q9Y2U5 | bead flow cytometry, Alexa488-MEK5 binding to MEKK2 WT; actives lie on both sides | binding response (% of control), % at 10 µM | 290,000 compounds, 1.1% hits | AID 1531; in the data active means binding response below about 67% or above about 130%
MEKK3 PB1 HTS – raises or lowers MEK5 binding to the human MEKK3 PB1 domain; Q99759; bead-based flow cytometry, Alexa488-MEK5 binding to MEKK3; actives lie on both sides; 0 = blocked by unlabeled MEK5, 100 = vehicle; binding response (% of control), % at 10 µM; 290,000 compounds, 1.4% hits;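 active means binding response more than 3 SD above or below the average of its plate-row segment, actives on both sides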;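 further: Alexa488 bead fluorescence after subtracting the streptavidin-only scavenger bead signal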
MEKK2wt confirm – raises or lowers MEK5 binding to wildtype human MEKK2, retest. shares compounds with MEKK3 PB1 HTS. bead flow cytometry, Alexa488-MEK5 binding to MEKK2 WT; actives lie on both sides. binding response (% of control), % at 10 µM. 5,900 compounds, 2.4% hits. AID 1892; in the data active means binding response below about 16% or above about 210%; inactive means in between
MEKK2mut-MEK5 – signal of MEK5 binding to mutant human MEKK2, retest; percent response, % at 10 µM; bead flow cytometry, Alexa488-MEK5 binding to MEKK2 mutant; shares compounds with MEKK3 PB1 HTS; 5,900 compounds, 2% hits; in the data active means percent response mostly above about 71%, no sharp cut-off; inactive means mostly below about 38%;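 further: higher means compound restores mutant binding toward wildtype level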
MEKK3-MEK5 inh – MEKK3-MEK5 PB1 inhibition, single concentration confirmation. bead flow cytometry, Alexa488-MEK5 binding to MEKK3; stronger effect = lower value. 5,900 compounds, 1.8% hits. shares compounds with MEKK3 PB1 HTS. binding response (% of control), % at 10 µM;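 active means binding response below 72% of control, or above a set upper limit, though filed actives all read lower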
Numbers stand for hits; i = inactive; nt = not tested or not shown; [ ] = remark or other dose.

SMILES | MEKK2mut PB1 HTS | ABCG2 block | ABCB1 inh | MEKK2 WT-MEK5 | MEKK3 PB1 HTS | MEKK2wt confirm | MEKK2mut-MEK5 | MEKK3-MEK5 inh
O=C(O)c1cccc2c1/C(=N/Nc1ccc([N+](=O)[O-])cc1[N+](=O)[O-])c1ccccc1-2 | i | nt | nt | i | i | nt | nt | nt
CCOC(=O)C1(C)NC(c2cc(OC)c(OC)c(OC)c2)C2C(=O)N(CC)C(=O)C21 (configuration not stated) | i | i | i | 2.0[inhibitor] | 2.0[inhibitor] | i | i | i
Cc1nccn1CCCN1C(=O)OC2(CCCCC2)C1(C)O (configuration not stated) | i | i | i | i | i | nt | nt | nt
Cc1ccc(C)c(NS(=O)(=O)c2cc3c4c(c2)CC(=O)N4CCC3)c1 | i | nt | nt | i | i | nt | nt | nt
N#Cc1ccccc1CSc1nc2ccsc2c(=O)n1Cc1ccccn1 | i | i | i | i | i | nt | nt | nt
Cc1ccc(S(=O)(=O)NN)c(C)c1N1CCCC1=O | i | nt | nt | i | 44[inhibitor] | i | i | i
O=C1c2ccccc2S(=O)(=O)c2cc(N3CCOCC3)ccc21 | i | nt | nt | i | 82[inhibitor] | i | i | i
COc1ccc(NC(=O)Cc2c(Sc3ccccc3)c3ccccc3n2C)cc1 | i | i | i | i | 154 | i | i | i
Cc1cc2nc(-c3ccc(SCC(=O)Nc4ccc(S(=O)(=O)N5CCCC5)cc4)nc3)[nH]c2cc1C | i | i | i | i | 132 | i | i | i
C=C(C)[C@@H]1CC=C(CN2CCC(N3CCC(C(=O)N4CCCC4)CC3)CC2)CC1 | i | i | i | 142 | i | i | i | i
COc1ccc(OCC(=O)Nc2ccc3c(c2)nc(CN2CCCC2)n3C)cc1 | i | i | i | i | i | nt | nt | nt
CCN(c1cccc(C)c1)S(=O)(=O)c1ccc2c(c1)CCN2C(C)=O | i | i | i | -1.0[inhibitor] | 1.0[inhibitor] | i | i | i
CCOC(=O)c1c(C)[nH]c(C)c1S(=O)(=O)N1CCN(c2cccc(C)c2)C(C)C1 (configuration not stated) | i | nt | nt | i | i | nt | nt | nt
CCCCCc1cc(=O)oc2c(C(CCN3CCCC(C)C3)c3ccc(OC)cc3)c(OC)cc(OC)c12 (configuration not stated) | 58 | nt | nt | 153 | i | i | 107 | i
COc1ccccc1C(=O)Nc1ccc2c(c1)nc(CN1CCN(C(C)=O)CC1)n2C | i | i | i | i | 67[inhibitor] | i | i | i
CN(C)/C=N/c1nc2nccc(-c3ccc(Cl)cc3)n2n1 | i | i | i | i | i | nt | nt | nt
COc1ccc(S(=O)(=O)N[C@@H](CSCc2ccccc2)C(=O)O)cc1 | i | nt | nt | i | i | nt | nt | nt
O=C(NCCc1ccccc1)c1cccc([N+](=O)[O-])c1 | i | i | i | i | 130 | i | i | i
Cc1cccc(C(=O)N2CCN(CCNC(=O)C(=O)Nc3ccc(F)cc3)CC2)c1 | i | nt | nt | i | i | nt | nt | nt
Cc1c(C(=O)Nc2ccccc2F)sc2ncn(CC(=O)N3CCCCC3)c(=O)c12 | i | nt | nt | i | i | nt | nt | nt
O=C(c1ccco1)N1CCN(C(=O)c2ccc(COc3ccc4c(c3)CCC4)o2)CC1 | i | i | i | -4.0[inhibitor] | 0.0[inhibitor] | i | i | i
COc1ccc(/C=C/c2nc3ccccc3n2Cc2ccccc2OC)cc1 | i | i | i | i | 151 | i | i | i
CN(C)C(=O)CCC(=O)N1CCCC(C(=O)c2ccc(C(F)(F)F)cc2)C1 (configuration not stated) | i | nt | nt | i | i | nt | nt | nt
Cc1cccc(C)c1NC(=O)C1(N(Cc2ccco2)C(=O)CC2NC(=O)NC2=O)CCCC1 (configuration not stated) | i | i | i | 3.0[inhibitor] | 3.0[inhibitor] | i | i | i
N#CCCN(Cc1ccncc1)C(=S)NC1CC2C=CC1C2 (configuration not stated) | i | nt | nt | i | 47[inhibitor] | i | i | i
CCOC(=O)c1sc(NC(=O)CN2C(=O)NC3(CCCCCCC3)C2=O)c(C(=O)OCC)c1C | i | nt | nt | 25[inhibitor] | 35[inhibitor] | i | i | i
CCCCCc1cc(=O)oc2c(C(CCN3CCN(c4ccccc4)CC3)c3ccc4c(c3)OCO4)c(OC)cc(OC)c12 (configuration not stated) | i | nt | nt | i | i | nt | nt | nt
CCOC(=O)NC(NCc1ccccc1)(C(F)(F)F)C(F)(F)F | i | i | i | i | 137 | i | i | i
O=C(COc1ccccc1[N+](=O)[O-])N/N=C/c1ccncc1 | i | i | i | i | i | nt | nt | nt
